Laboratory results: ChEMBL document CHEMBL3297689, “Phenylalanine-Based Inactivator of AKT Kinase: Design, Synthesis, and Biological Evaluation” (ACS Med Chem Lett, 2014)
One block for each compound: values may come before it.

Tests used:
[1] = target: Ribosomal protein S6 kinase alpha-1 (Homo sapiens) (UniProt Q15418); test: Inhibition of RSK1 (unknown origin) at 1 uM in presence of 100 uM ATP
[2] = target: Tyrosine-protein kinase CSK (Homo sapiens) (UniProt P41240); test: Inhibition of CSK (unknown origin) at 1 uM in presence of 100 uM ATP
[3] = target: T1, RAC-alpha serine/threonine-protein kinase (Homo sapiens, UniProt P31749); test: Irreversible inhibition of AKT1 (unknown origin) Z'-LYTE kinase assay in presence of ATP; details: TDE = time-dependent effect
Outline: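 Recombinant AKT1 activity read by the FRET-based Z′-LYTE kit, which measures phosphorylation of a peptide substrate. […] IC50 values are averages of three independent experiments with 95% confidence intervals.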

[4] = target: Calcium/calmodulin-dependent protein kinase type IV (Homo sapiens) (UniProt Q16566); test: Inhibition of CAMK-4 (unknown origin) at 1 uM in presence of 100 uM ATP
[5] = target: Calcium/calmodulin-dependent protein kinase type 1D (Homo sapiens) (UniProt Q8IU85); test: Inhibition of CAMK1D (unknown origin) at 1 uM in presence of 100 uM ATP
[6] = target: Mitogen-activated protein kinase 14 (Homo sapiens) (UniProt Q16539); test: Inhibition of MAPK14 (unknown origin) at 1 uM in presence of 100 uM ATP
[7] = target: Dual specificity mitogen-activated protein kinase kinase 1 (Homo sapiens) (UniProt Q02750); test: Inhibition of MEK1 (unknown origin) at 1 uM in presence of 100 uM ATP
[8] = target: Mitogen-activated protein kinase 3 (Homo sapiens) (UniProt P27361); test: Inhibition of MAPK3 (unknown origin) at 1 uM in presence of 100 uM ATP
[9] = target: CDK2/Cyclin A2 (Homo sapiens) (UniProt P24941+P20248); test: Inhibition of CDK2/cyclinA (unknown origin) at 1 uM in presence of 100 uM ATP; type: protein-complex assay
[10] = Selectivity index, ratio of IC50 for human HCT116 cells to IC50 for recombinant AKT (unknown origin); design: species or system HCT-116
[11] = target: Serine/threonine-protein kinase Sgk1 (Homo sapiens) (UniProt O00141); test: Inhibition of SGK1 (unknown origin) at 1 uM in presence of 100 uM ATP
[12] = target: T1, RAC-alpha serine/threonine-protein kinase; test: Inhibition of AKT1 (unknown origin) after 1 hr by Z'-LYTE kinase assay in presence of 75 uM ATP
[13] = target: T1, RAC-alpha serine/threonine-protein kinase; test: Inhibition of AKT1 (unknown origin) at 1 uM in presence of 100 uM ATP
[14] = system: NCI-H460; test: Growth inhibition of human NCI-H460 cells after 72 hrs by coulter counter method; type: functional, cell-based; details: NCI-H460, 72 h
[15] = target: Mitogen-activated protein kinase kinase kinase kinase 5 (Homo sapiens) (UniProt Q9Y4K4); test: Inhibition of MAP4K5 (unknown origin) at 1 uM in presence of 100 uM ATP
[16] = target: PAS domain-containing serine/threonine-protein kinase (Homo sapiens) (UniProt Q96RG2); test: Inhibition of PASK (unknown origin) at 1 uM in presence of 100 uM ATP
[17] = target: Maternal embryonic leucine zipper kinase (Homo sapiens) (UniProt Q14680); test: Inhibition of MELK (unknown origin) at 1 uM in presence of 100 uM ATP
[18] = target: Ribosomal protein S6 kinase alpha-5 (Homo sapiens) (UniProt O75582); test: Inhibition of MSK1 (unknown origin) at 1 uM in presence of 100 uM ATP
[19] = species on record: Homo sapiens; test: Selectivity for AKT1 (unknown origin) over PKAalpha (unknown origin)
Outline: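 Selectivity is the PKAα IC50 divided by the AKT1 IC50. Both IC50s were measured in the FRET-based Z′-LYTE peptide-phosphorylation assay.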

[20] = target: Vascular endothelial growth factor receptor 2 (Homo sapiens) (UniProt P35968); test: Inhibition of VEGFR2 (unknown origin) at 1 uM in presence of 100 uM ATP
[21] = target: Serine/threonine-protein kinase Chk2 (Homo sapiens) (UniProt O96017); test: Inhibition of CHK2 (unknown origin) at 1 uM in presence of 100 uM ATP
[22] = target: 3-phosphoinositide-dependent protein kinase 1 (Homo sapiens) (UniProt O15530); test: Inhibition of PDK1 (unknown origin) at 1 uM in presence of 100 uM ATP
[23] = target: Aurora kinase A (Homo sapiens) (UniProt O14965); test: Inhibition of AURKA (unknown origin) at 1 uM in presence of 100 uM ATP
[24] = target: MAP kinase-interacting serine/threonine-protein kinase 1 (Homo sapiens) (UniProt Q9BUB5); test: Inhibition of MKNK1 (unknown origin) at 1 uM in presence of 100 uM ATP
[25] = target: Receptor tyrosine-protein kinase erbB-4 (Homo sapiens) (UniProt Q15303); test: Inhibition of ERBB4 (unknown origin) at 1 uM in presence of 100 uM ATP
[26] = Selectivity index, ratio of IC50 for human NCI-H460 cells to IC50 for recombinant AKT (unknown origin)
[27] = target: Cyclin-dependent kinase 1/cyclin B1 (Homo sapiens) (UniProt P06493+P14635); test: Inhibition of CDK1/cyclinB (unknown origin) at 1 uM in presence of 100 uM ATP; type: protein-complex assay
[28] = target: Platelet-derived growth factor receptor alpha (Homo sapiens) (UniProt P16234); test: Inhibition of PDGFRA (unknown origin) at 1 uM in presence of 100 uM ATP
[29] = target: Serine/threonine-protein kinase MARK1 (Homo sapiens) (UniProt Q9P0L2); test: Inhibition of MARK1 (unknown origin) at 1 uM in presence of 100 uM ATP
[30] = target: 5'-AMP-activated protein kinase catalytic subunit alpha-1 (Homo sapiens) (UniProt Q13131); test: Inhibition of AMPKalpha1 (unknown origin) at 1 uM in presence of 100 uM ATP
[31] = target: Vascular endothelial growth factor receptor 1 (Homo sapiens) (UniProt P17948); test: Inhibition of FLT1 (unknown origin) at 1 uM in presence of 100 uM ATP
[32] = target: Proto-oncogene tyrosine-protein kinase Src (Homo sapiens) (UniProt P12931); test: Inhibition of SRC (unknown origin) at 1 uM in presence of 100 uM ATP
[33] = target: Ribosomal protein S6 kinase beta-1 (Homo sapiens) (UniProt P23443); test: Inhibition of p70S6K (unknown origin) at 1 uM in presence of 100 uM ATP
[34] = target: Focal adhesion kinase 1 (Homo sapiens) (UniProt Q05397); test: Inhibition of PTK2 (unknown origin) at 1 uM in presence of 100 uM ATP
[35] = target: Tyrosine-protein kinase SYK (Homo sapiens) (UniProt P43405); test: Inhibition of SYK (unknown origin) at 1 uM in presence of 100 uM ATP
[36] = target: Serine/threonine-protein kinase Chk1 (Homo sapiens) (UniProt O14757); test: Inhibition of CHK1 (unknown origin) at 1 uM in presence of 100 uM ATP
[37] = target: Serine/threonine-protein kinase PLK1 (Homo sapiens) (UniProt P53350); test: Inhibition of PLK1 (unknown origin) at 1 uM in presence of 100 uM ATP
[38] = target: AMP-activated protein kinase, AMPK (Homo sapiens) (UniProt P54646+O43741+P54619+Q9UGJ0+Q9Y478+Q13131+Q9UGI9); test: Inhibition of AMPKalpha1/beta1/gamma1 (unknown origin) at 1 uM in presence of 100 uM ATP; type: protein-complex assay
[39] = target: Protein kinase C theta type (Homo sapiens) (UniProt Q04759); test: Inhibition of PKCtheta (unknown origin) at 1 uM in presence of 100 uM ATP
[40] = Inhibition of PKAalpha (unknown origin) after 1 hr by Z'-LYTE kinase assay in presence of 4 uM ATP; design: species or system Homo sapiens
Outline: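 Z′-LYTE FRET assay measuring phosphorylation of a peptide substrate by recombinant kinase, independent of mechanism. IC50 is the average of three independent experiments, with 95% confidence intervals.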

[41] = target: cGMP-dependent protein kinase 1 (Homo sapiens) (UniProt Q13976); test: Inhibition of PRKG1 (unknown origin) at 1 uM in presence of 100 uM ATP
[42] = target: Testis-specific serine/threonine-protein kinase 1 (Homo sapiens) (UniProt Q9BXA7); test: Inhibition of TSSK1 (unknown origin) at 1 uM in presence of 100 uM ATP
[43] = target: Tyrosine-protein kinase Lyn (Homo sapiens) (UniProt P07948); test: Inhibition of LYN A (unknown origin) at 1 uM in presence of 100 uM ATP
[44] = target: Epidermal growth factor receptor (Homo sapiens) (UniProt P00533); test: Inhibition of EGFR (unknown origin) at 1 uM in presence of 100 uM ATP
[45] = target: Mitogen-activated protein kinase 1 (Homo sapiens) (UniProt P28482); test: Inhibition of MAPK1 (unknown origin) at 1 uM in presence of 100 uM ATP
[46] = target: Tyrosine-protein kinase ABL1 (Homo sapiens) (UniProt P00519); test: Inhibition of ABL1 (unknown origin) at 1 uM in presence of 100 uM ATP
[47] = Growth inhibition of human HCT116 cells after 72 hrs by coulter counter method; type: functional, cell-based; details: HCT-116, 72 h
[48] = target: cAMP-dependent protein kinase catalytic subunit PRKX (Homo sapiens) (UniProt P51817); test: Inhibition of PRKX (unknown origin) at 1 uM in presence of 100 uM ATP
[49] = target: Protein kinase C alpha type (Homo sapiens) (UniProt P17252); test: Inhibition of PKCalpha (unknown origin) at 1 uM in presence of 100 uM ATP
[50] = target: Hepatocyte growth factor receptor (Homo sapiens) (UniProt P08581); test: Inhibition of MET (unknown origin) at 1 uM in presence of 100 uM ATP
[51] = target: MAP kinase-activated protein kinase 2 (Homo sapiens) (UniProt P49137); test: Inhibition of MAPKAPK2 (unknown origin) at 1 uM in presence of 100 uM ATP
[52] = species on record: Homo sapiens; test: Inhibition of PKAalpha (unknown origin) at 1 uM in presence of 100 uM ATP

T1 sequence (P31749 whole entry): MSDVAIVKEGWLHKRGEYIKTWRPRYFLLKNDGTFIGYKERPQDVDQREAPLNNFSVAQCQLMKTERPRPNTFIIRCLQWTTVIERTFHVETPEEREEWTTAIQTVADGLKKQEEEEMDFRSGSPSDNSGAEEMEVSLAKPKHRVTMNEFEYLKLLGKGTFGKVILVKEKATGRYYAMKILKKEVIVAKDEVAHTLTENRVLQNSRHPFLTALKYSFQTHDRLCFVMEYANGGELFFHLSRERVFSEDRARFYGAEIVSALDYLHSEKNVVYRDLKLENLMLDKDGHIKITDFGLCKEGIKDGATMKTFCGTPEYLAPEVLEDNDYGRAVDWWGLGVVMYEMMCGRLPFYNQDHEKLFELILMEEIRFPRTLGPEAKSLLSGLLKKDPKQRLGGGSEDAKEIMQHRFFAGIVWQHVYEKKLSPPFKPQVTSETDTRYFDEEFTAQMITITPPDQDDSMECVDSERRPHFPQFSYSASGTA
Sequence of Calcium/calmodulin-dependent protein kinase type 1D (Homo sapiens) (Q8IU85 whole entry, looked up): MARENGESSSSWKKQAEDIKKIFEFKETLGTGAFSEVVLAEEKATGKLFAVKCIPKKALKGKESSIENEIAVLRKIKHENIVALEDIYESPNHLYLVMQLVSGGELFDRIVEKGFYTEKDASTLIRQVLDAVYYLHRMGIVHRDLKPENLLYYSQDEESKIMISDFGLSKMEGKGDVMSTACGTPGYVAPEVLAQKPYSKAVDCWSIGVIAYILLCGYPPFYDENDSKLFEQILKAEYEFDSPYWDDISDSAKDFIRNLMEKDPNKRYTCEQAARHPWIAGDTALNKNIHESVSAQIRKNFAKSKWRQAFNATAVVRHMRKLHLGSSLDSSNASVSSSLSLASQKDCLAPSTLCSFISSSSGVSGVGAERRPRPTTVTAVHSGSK
Sequence of Platelet-derived growth factor receptor alpha (Homo sapiens) (P16234 whole entry): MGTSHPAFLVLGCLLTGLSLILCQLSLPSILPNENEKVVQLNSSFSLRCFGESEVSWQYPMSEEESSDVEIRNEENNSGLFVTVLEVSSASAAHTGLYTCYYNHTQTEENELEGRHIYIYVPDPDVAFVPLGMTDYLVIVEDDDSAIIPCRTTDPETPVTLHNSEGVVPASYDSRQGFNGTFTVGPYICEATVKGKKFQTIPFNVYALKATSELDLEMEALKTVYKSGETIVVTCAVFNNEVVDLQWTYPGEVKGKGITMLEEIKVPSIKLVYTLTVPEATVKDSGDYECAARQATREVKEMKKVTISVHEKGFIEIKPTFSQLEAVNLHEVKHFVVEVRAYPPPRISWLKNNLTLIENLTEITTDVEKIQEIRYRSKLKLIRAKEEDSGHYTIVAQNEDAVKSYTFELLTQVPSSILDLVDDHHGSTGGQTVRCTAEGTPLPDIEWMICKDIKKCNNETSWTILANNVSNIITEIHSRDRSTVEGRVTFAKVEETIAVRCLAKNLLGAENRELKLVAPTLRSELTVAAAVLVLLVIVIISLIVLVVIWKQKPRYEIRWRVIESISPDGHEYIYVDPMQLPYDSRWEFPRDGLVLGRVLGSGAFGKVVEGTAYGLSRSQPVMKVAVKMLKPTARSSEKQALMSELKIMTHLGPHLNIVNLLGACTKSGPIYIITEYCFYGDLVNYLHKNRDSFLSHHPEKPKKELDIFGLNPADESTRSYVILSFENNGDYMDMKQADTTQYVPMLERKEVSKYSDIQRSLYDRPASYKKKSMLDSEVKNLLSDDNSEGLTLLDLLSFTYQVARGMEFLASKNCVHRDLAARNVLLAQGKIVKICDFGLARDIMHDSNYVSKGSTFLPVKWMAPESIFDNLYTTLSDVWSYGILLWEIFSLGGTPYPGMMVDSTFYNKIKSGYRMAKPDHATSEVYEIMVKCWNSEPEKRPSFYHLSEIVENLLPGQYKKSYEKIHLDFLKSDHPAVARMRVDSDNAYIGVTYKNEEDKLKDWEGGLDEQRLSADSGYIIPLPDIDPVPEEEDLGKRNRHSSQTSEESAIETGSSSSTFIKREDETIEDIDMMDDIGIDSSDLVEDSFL
Sequence of Vascular endothelial growth factor receptor 1 (Homo sapiens) (P17948 whole entry): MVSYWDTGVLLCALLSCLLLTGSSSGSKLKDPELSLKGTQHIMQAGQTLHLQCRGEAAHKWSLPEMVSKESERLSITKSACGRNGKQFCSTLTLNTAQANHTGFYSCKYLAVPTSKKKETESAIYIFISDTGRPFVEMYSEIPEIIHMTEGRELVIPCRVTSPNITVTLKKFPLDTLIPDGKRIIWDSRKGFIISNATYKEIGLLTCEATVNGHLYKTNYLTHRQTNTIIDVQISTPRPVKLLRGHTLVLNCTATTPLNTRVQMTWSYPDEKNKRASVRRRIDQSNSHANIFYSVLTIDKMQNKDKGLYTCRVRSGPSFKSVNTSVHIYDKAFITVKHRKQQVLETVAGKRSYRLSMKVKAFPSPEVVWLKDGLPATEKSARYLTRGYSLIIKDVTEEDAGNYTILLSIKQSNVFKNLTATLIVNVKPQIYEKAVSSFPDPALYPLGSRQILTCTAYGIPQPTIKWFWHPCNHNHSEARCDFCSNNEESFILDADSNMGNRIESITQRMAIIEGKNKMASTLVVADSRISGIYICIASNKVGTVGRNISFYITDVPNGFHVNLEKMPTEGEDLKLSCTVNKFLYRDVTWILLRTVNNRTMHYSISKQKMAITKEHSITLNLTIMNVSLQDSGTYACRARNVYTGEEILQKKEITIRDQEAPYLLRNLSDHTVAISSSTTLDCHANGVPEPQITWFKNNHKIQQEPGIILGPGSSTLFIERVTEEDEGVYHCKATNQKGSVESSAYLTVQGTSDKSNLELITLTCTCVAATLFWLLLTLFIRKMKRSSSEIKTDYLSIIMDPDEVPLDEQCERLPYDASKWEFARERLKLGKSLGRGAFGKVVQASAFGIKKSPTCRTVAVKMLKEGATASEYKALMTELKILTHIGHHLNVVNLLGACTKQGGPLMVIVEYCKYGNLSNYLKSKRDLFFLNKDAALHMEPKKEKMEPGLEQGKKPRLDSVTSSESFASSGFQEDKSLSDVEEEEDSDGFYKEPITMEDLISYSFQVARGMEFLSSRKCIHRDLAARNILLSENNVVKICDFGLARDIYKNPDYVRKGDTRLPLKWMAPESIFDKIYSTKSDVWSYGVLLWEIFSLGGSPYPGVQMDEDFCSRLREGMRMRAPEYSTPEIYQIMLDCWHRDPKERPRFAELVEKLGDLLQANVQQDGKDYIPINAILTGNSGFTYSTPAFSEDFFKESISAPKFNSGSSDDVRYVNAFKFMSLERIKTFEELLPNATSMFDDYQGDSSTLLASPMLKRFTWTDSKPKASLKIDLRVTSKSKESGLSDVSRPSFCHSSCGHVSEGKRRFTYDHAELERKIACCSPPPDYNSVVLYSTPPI
Sequence of Mitogen-activated protein kinase 3 (Homo sapiens) (P27361 whole entry): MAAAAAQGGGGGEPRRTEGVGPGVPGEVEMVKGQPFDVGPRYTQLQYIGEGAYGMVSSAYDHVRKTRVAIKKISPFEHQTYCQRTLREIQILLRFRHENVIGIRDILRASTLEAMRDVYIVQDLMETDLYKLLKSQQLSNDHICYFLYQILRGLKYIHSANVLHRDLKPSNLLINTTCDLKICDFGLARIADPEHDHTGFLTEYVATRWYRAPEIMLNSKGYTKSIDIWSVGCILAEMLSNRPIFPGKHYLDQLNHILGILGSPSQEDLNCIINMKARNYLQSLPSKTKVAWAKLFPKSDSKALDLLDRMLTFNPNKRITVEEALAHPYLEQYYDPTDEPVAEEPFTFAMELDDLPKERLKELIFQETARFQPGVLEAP
Sequence of Ribosomal protein S6 kinase beta-1 (Homo sapiens) (P23443 whole entry, looked up): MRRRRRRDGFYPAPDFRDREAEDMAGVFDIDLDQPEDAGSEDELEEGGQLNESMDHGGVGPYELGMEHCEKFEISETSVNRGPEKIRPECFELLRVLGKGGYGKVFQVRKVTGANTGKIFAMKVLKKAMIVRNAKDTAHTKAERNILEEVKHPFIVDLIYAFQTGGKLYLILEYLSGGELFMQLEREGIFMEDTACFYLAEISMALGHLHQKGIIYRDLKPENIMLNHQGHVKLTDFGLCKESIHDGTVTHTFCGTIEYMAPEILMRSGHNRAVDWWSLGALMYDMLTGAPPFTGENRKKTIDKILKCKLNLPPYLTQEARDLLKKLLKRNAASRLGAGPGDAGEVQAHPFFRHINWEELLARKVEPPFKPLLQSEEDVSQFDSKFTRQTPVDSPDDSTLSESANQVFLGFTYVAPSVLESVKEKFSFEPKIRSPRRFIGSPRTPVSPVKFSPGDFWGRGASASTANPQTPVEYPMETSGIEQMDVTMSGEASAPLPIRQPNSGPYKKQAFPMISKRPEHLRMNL

inhibition [1]: 5% | inhibition [2]: 8% | inhibition [3]: tde | inhibition [4]: 50% | inhibition [5]: 36% | inhibition [6]: 17% | inhibition [7]: 5% | inhibition [8]: 8% | inhibition [9]: 3% | inhibition [11]: 34% | IC50 [12]: 0.58 µM | inhibition [13]: 50% | inhibition [15]: 22% | inhibition [16]: 19% | inhibition [17]: 62% | inhibition [18]: 10% | Selectivity ratio [19]: 90 | inhibition [20]: -6% | inhibition [21]: 46% | inhibition [22]: 15% | inhibition [23]: 35% | inhibition [24]: 2% | inhibition [25]: 9% | inhibition [27]: 9% | inhibition [28]: 0% | inhibition [29]: 4% | inhibition [30]: 46% | inhibition [31]: 2% | inhibition [32]: -4% | inhibition [33]: 14% | inhibition [34]: -4% | inhibition [35]: -1% | inhibition [36]: 5% | inhibition [37]: 10% | inhibition [38]: 46% | inhibition [39]: 3% | IC50 [40]: 52.6 µM | inhibition [41]: -4% | inhibition [42]: -1% | inhibition [43]: 5% | inhibition [44]: -2% | inhibition [45]: 15% | inhibition [46]: 13% | inhibition [48]: -1% | inhibition [49]: 18% | inhibition [50]: 11% | inhibition [51]: -7% | inhibition [52]: -10%
SMILES: C=CC(=O)[C@H](Cc1ccccc1)NC(=O)OC(C)(C)C
Ratio IC50 [10]: 37 | IC50 [14]: 22.9 µM | Ratio IC50 [26]: 39 | IC50 [47]: 21.5 µM

IC50 [12]: > 100 µM
SMILES: CC(C)(C)OC(=O)N[C@@H](Cc1ccccc1)C(=O)NCCBr

IC50 [12]: 24.7 µM
SMILES: CC(C)(C)OC(=O)NN(Cc1ccccc1)C(=O)CBr

IC50 [12]: > 100 µM
SMILES: CC(C)(C)OC(=O)NN(Cc1ccccc1)C(=O)CCl

IC50 [12]: 4.68 µM
SMILES: CC(C)(C)OC(=O)NN(Cc1ccccc1)C(=O)CN1C(=O)C=CC1=O

IC50 [12]: > 100 µM
SMILES: CCC(=O)[C@H](Cc1ccccc1)NC(=O)OC(C)(C)C
IC50 [14]: > 100 µM | IC50 [47]: > 100 µM

IC50 [12]: 4.48 µM
SMILES: CC(C)(C)OC(=O)N[C@@H](Cc1ccccc1)C(=O)NCCN1C(=O)C=CC1=O
